The record followed here is ChEMBL document CHEMBL4393705, “New chalcone-sulfonamide hybrids exhibiting anticancer and antituberculosis activity” (Eur J Med Chem, 2019).

One series has as its system NIH3T3. In words: Cytotoxicity against mouse 3T3 cells assessed as cell viability measured after 48 hrs by MTT assay. Format: cell-based. The following applies: nih3t3, 48 h. The method, boiled down: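 3T3 fibroblasts in DMEM with 10% FBS and penicillin-streptomycin, seeded at 10^4 cells/well 24 h prior. Exposed 48 h to two-fold serial dilutions from a 100 mg/mL DMSO stock. MTT (5 mg/mL in PBS) added for 1.5 h, formazan dissolved in DMSO, read at 530 nm. Duplicate runs on different days. Value interpolated between DMSO (100%) and cycloheximide (0%) controls.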
A general note: Tetrazolium dyes change colour on reduction, which living cells bring about.

A further series deals with Staphylococcus aureus. Kind of series: Antibacterial activity against Staphylococcus aureus measured every 120 mins for 36 hrs by LB broth two-fold serial dilution method. Format: functional. The method, boiled down:
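Panel of 12 laboratory and clinical S. aureus strains with varied drug-susceptibility patterns. Compounds were two-fold serially diluted in LB broth from a maximum of 32 mg/L. Growth was followed by OD600 every 120 min for 36 h. Vancomycin was the positive control, and runs were in duplicate.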

The test system of series [1] is Mycobacterium tuberculosis. Kind of series: Antitubercular activity against Mycobacterium tuberculosis H37Rv ATCC27294 measured after 2-3 weeks by agar dilution SPOTi assay. It is filed as functional. The settings on record: H37Rv ATCC 27294. The method, boiled down:
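Agar dilution SPOTi on Middlebrook 7H10 with 0.5% glycerol and 10% OADC. Final compound levels 50, 20, 10, 5, 2 mg/L, added from DMSO dilutions. 2 µL of a 10^6 CFU/mL inoculum from a 4-week Löwenstein-Jensen culture spotted per well, incubated 2-3 weeks at 37°C. MIC is the lowest concentration with no visible growth. Repeated on a separate day; isoniazid was the reference.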
In general terms: In agar dilution, organisms are placed on agar that contains the substance at set levels.

The test system of series [2] is Mycolicibacterium smegmatis. In words: Antibacterial activity against Mycobacterium smegmatis MC2 155 measured after 48 hrs by agar dilution SPOTi assay. Format: functional. The settings on record: MC2 155, 48 h. Summed up:
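SPOTi agar dilution on Middlebrook 7H10 without OADC. Cells were passaged in Middlebrook 7H9 and then spotted. Compounds were tested at 100, 50, 20, 10 and 5 mg/L, with kanamycin as positive control. Plates were incubated 48 h at 37°C. MIC was taken as the lowest concentration with no visible growth.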

In another series the test system is HCT-116. In words: Anticancer activity against human HCT116 cells assessed as tumour cell growth at 10 uM after 48 hrs by SRB assay relative to control. It is filed as functional. The method, boiled down: (§1)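 NCI 60-line primary screen at a single 10 μM dose in RPMI-1640 with 5% FBS and 2 mM L-glutamine. Cells were preincubated 24 h at 37 °C in 5% CO₂, with time-zero plates fixed with TCA. Compounds (DMSO, diluted in gentamicin medium) were incubated 48 h, then cells TCA-fixed and stained with 0.4% SRB (A515). Growth percent was derived from time-zero, control and treated absorbances.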

The next series deals with K562. In words: Anticancer activity against human K562 cells assessed as tumour cell growth at 10 uM after 48 hrs by SRB assay relative to control. Format: functional. The method, boiled down:
as §1
(In general: Sulforhodamine B stains cellular protein and so reports cell mass.)

Series [3] in a line: Selectivity index, ratio of LC50 for mouse 3T3 cells to MIC for Mycobacterium tuberculosis H37Rv ATCC27294. The settings on record: read-out: Selectivity Index. Format: toxicity.
The next series concerns HL-60. In words: Anticancer activity against human HL60 cells assessed as tumour cell growth at 10 uM after 48 hrs by SRB assay relative to control. It is filed as functional. Summed up:
as §1

For the next series, the system named is SR. In words: Anticancer activity against human SR cells assessed as tumour cell growth at 10 uM after 48 hrs by SRB assay relative to control. Format: functional. Summed up:
as §1

Another series relates to M14. In words: Anticancer activity against human M14 cells assessed as tumour cell growth at 10 uM after 48 hrs by SRB assay relative to control. Format: functional. Summed up: as §1

Values after ≈ are worked out from the molar mass of the structure shown.

The term LC50 denotes the concentration that kills 50% of the test population. A word on the MIC: it is the least concentration at which growth counts as inhibited. Low values mean greater potency, high ones weaker potency. Turning to `COc1ccc(C(=O)/C=C/c2cc(OC)c(OC)c(OC)c2)cc1S(=O)(=O)Nc1c(N)nc(SC)[nH]c1=O`, the LC50 in the series on NIH3T3 was 2.1 µM. Further, the MIC was above 57 µM in the series with Staphylococcus aureus, above 89 µM in series [1] and above 175 µM in [2].

For `COc1ccc(C(=O)/C=C/c2ccc3c(c2)OCO3)cc1S(N)(=O)=O`, in the series with NIH3T3, the median lethal concentration (LC50) came to 132 µM. In addition, the Activity with HCT-116 is on record as 19.22%; in the series on K562 it was 44.59%. For the same compound, the figures for the MIC (in the series with Staphylococcus aureus; in series [1]; in series [2]) were above 57 µM, above 138 µM and above 175 µM, respectively.

For the compound `COc1ccc(C(=O)/C=C/c2ccc(C)cc2)cc1S(=O)(=O)Nc1c(N)nc(SC)[nH]c1=O`, the selectivity ratio in [3] is 0.18. The LC50 with NIH3T3 is 7.2 µM. Also, the Activity is 10.78% with HCT-116 and 38.79% in the series with K562. Further, the MIC was above 57 µM in the series with Staphylococcus aureus, 41 µM (≈ 19.9 µg/mL) in series [1] and above 175 µM in series [2].

`COc1ccc(C(=O)/C=C/c2ccc(C)cc2)cc1S(N)(=O)=O`: the selectivity ratio in series [3] turned out to be 0.14. The LC50 in the series on NIH3T3 was 4.3 µM. Besides, the Activity with K562 was found to be 3.04%. Moreover, the MIC was above 57 µM in the series on Staphylococcus aureus, 30 µM (≈ 9.94 µg/mL) in [1] and above 175 µM in series [2].

`NNC(=O)c1ccncc1` [ISONIAZID] showed an MIC in [1] of 0.36 µM (≈ 0.0494 µg/mL).

`COc1ccc(C(=O)/C=C/c2ccccc2)cc1S(=O)(=O)Nc1c(N)nc(SC)[nH]c1=O`: the selectivity ratio in [3] was 0.4. Besides, in the series on NIH3T3, the LC50 came to 17 µM. Besides, the Activity amounted to 35.18% with HCT-116 and 35.63% with K562. Moreover, the minimum inhibitory concentration (MIC) is above 57 µM against Staphylococcus aureus, 42 µM (≈ 19.8 µg/mL) in [1] and above 175 µM in [2].

For the compound `COc1ccc(C(C)=O)cc1S(N)(=O)=O`, the LC50 in the series with NIH3T3 was above 2700 µM. In addition, the Activity in the series on HL-60 was 74.74%. The MIC in the series with Staphylococcus aureus was above 57 µM; in series [1], above 218 µM; in [2] it was above 175 µM.

For `COc1ccc(C(=O)/C=C/c2ccc3c(c2)OCO3)cc1S(=O)(=O)Nc1c(N)nc(SC)[nH]c1=O`, in the series with NIH3T3, the median lethal concentration (LC50) turned out to be 7.1 µM. For the same compound, the Activity in the series on HCT-116 is 18.36%; in the series on K562 it was 53.79%. Also, the minimal inhibitory concentration (MIC) is above 57 µM with Staphylococcus aureus, above 97 µM in [1] and above 175 µM in series [2].

With `COc1ccc(/C=C/C(=O)c2ccc(OC)c(S(=O)(=O)Nc3c(N)nc(SC)[nH]c3=O)c2)cc1`, the LC50 in the series with NIH3T3 amounted to 6.5 µM. Also, the Activity in the series with HCT-116 was 24.01%; with K562, 54.26%. The minimal inhibitory concentration (MIC) is above 57 µM against Staphylococcus aureus, above 100 µM in series [1] and above 175 µM in [2].

As to `COc1ccc(/C=C/C(=O)c2ccc(OC)c(S(N)(=O)=O)c2)cc1`, in the series on NIH3T3, the LC50 amounted to 96 µM. Moreover, the Activity with SR worked out at 28.1%; in the series on K562, 38.78%. Also, the MIC in the series with Staphylococcus aureus was above 57 µM; in series [1], above 144 µM; in series [2], above 175 µM.

Take `COc1ccc(C(=O)/C=C/c2cc(OC)c(OC)c(OC)c2)cc1S(N)(=O)=O`: the LC50 with NIH3T3 was found to be 2.4 µM. In addition, the MIC against Staphylococcus aureus was above 57 µM; in series [1], above 123 µM; in [2] it was above 175 µM.

`COc1ccc(C(C)=O)cc1S(=O)(=O)Nc1c(N)nc(SC)[nH]c1=O`: the LC50 in the series with NIH3T3 was above 1600 µM. In addition, the Activity with M14 was 94.85%. Further, the MIC in the series on Staphylococcus aureus is above 57 µM; in series [1] it was above 130 µM; in series [2], above 175 µM.

As for `C[C@@H]1C[C@@H]([C@H](O)CC2CC(=O)NC(=O)C2)C(=O)[C@@H](C)C1` [CYCLOHEXIMIDE], the LC50 in the series with NIH3T3 is below 2.2 µM.

On to `COc1ccc(C(=O)/C=C/c2ccccc2)cc1S(N)(=O)=O`, for which the selectivity ratio in series [3] was 0.48. In addition, the LC50 in the series on NIH3T3 stood at 7.7 µM. For the same compound, the Activity in the series with K562 turned out to be 7.9%. Besides, the MIC in the series on Staphylococcus aureus was above 57 µM; in series [1], 16 µM (≈ 5.08 µg/mL); in [2], above 175 µM.
